Source: ChEMBL document CHEMBL3352514, “Anti-cancer activity of carbamate derivatives of melampomagnolide B” (Bioorg Med Chem Lett, 2014)

Assays:
[1] = Growth inhibition of human SF539 cells; type: functional; conditions: SF-539
How it was run: (§1)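 NCI 60-cell-line tumour panel. Compounds were first screened at a single concentration of 10 µM, then tested in 5-dose assays. Growth was read as the change in optical density, expressed as a percentage of control. GI50 is the concentration (µM) that halves cellular growth, and the values were taken from the NCI database.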

[2] = Growth inhibition of human HOP92 cells; type: functional; conditions: HOP-92; how it was run: as §1
[3] = test system: ACHN; experiment: Growth inhibition of human ACHN cells; type: functional; how it was run: as §1
[4] = test system: Malme-3M; experiment: Growth inhibition of human MALME-3M cells; type: functional; how it was run: as §1
[5] = Half life in human plasma; type: ADME, cell-free
[6] = test system: NCI-H522; experiment: Growth inhibition of human NCI-H522 cells; type: functional; how it was run: as §1
[7] = test system: MCF7; experiment: Growth inhibition of human MCF7 cells; type: functional; how it was run: as §1
[8] = test system: SNB-75; experiment: Growth inhibition of human SNB75 cells; type: functional; how it was run: as §1
[9] = Growth inhibition of human HCT116 cells; type: functional; conditions: HCT-116; how it was run: as §1
[10] = Growth inhibition of human COLO205 cells; type: functional; conditions: COLO 205; how it was run: as §1
[11] = test system: CCRF-CEM; experiment: Growth inhibition of human CCRF-CEM cells; type: functional; how it was run: as §1
[12] = test system: DU-145; experiment: Growth inhibition of human DU145 cells; type: functional; how it was run: as §1
[13] = Growth inhibition of human RPMI8226 cells; type: functional; conditions: RPMI-8226; how it was run: as §1
[14] = test system: MDA-MB-468; experiment: Growth inhibition of human MDA-MB-468 cells; type: functional; how it was run: as §1
[15] = test system: MDA-MB-435; experiment: Growth inhibition of human MDA-MB-435 cells; type: functional; how it was run: as §1
[16] = Growth inhibition of human LOXIMVI cells; type: functional; conditions: LOX IMVI; how it was run: as §1
[17] = test system: HL-60(TB); experiment: Growth inhibition of human HL-60(TB) cells; type: functional
How it was run: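 Tested in the NCI 60 human tumour cell line panel. Compounds were first screened at a single concentration of 10 µM, and hits were then run in a five-dose assay. Growth was read as the change in optical density, expressed as a percentage of control. GI50 is the concentration that halves cellular growth, taken from the NCI database.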

[18] = test system: SR; experiment: Growth inhibition of human SR cells; type: functional; how it was run: as §1
[19] = Growth inhibition of human OVCAR3 cells; type: functional; conditions: OVCAR-3; how it was run: as §1
[20] = test system: K562; experiment: Growth inhibition of human K562 cells; type: functional; how it was run: as §1
[21] = test system: SW-620; experiment: Growth inhibition of human SW620 cells; type: functional; how it was run: as §1
[22] = test system: T47D; experiment: Growth inhibition of human T47D cells; type: functional; how it was run: as §1
[23] = test system: IGROV-1; experiment: Growth inhibition of human IGROV1 cells; type: functional; how it was run: as §1
[24] = Growth inhibition of human BT549 cells; type: functional; conditions: BT-549; how it was run: as §1
[25] = test system: M14; experiment: Growth inhibition of human M14 cells; type: functional; how it was run: as §1
[26] = test system: CAKI-1; experiment: Growth inhibition of human CAKI-1 cells; type: functional; how it was run: as §1
[27] = test system: TK-10; experiment: Growth inhibition of human TK10 cells; type: functional; how it was run: as §1
[28] = Growth inhibition of human RXF393 cells; type: functional; conditions: RXF 393; how it was run: as §1
[29] = Growth inhibition of human MOLT4 cells; type: functional; conditions: MOLT-4; how it was run: as §1

SMILES	GI50 [1] [µM]	GI50 [2] [µM]	GI50 [3] [µM]	GI50 [6] [µM]	GI50 [7] [µM]	GI50 [9] [µM]	GI50 [10] [µM]	GI50 [11] [µM]	GI50 [12] [µM]	GI50 [13] [µM]	GI50 [15] [µM]	GI50 [16] [µM]	GI50 [21] [µM]	GI50 [22] [µM]	GI50 [23] [µM]	GI50 [24] [µM]	GI50 [25] [µM]	GI50 [26] [µM]	GI50 [27] [µM]	GI50 [28] [µM]	other results
C=C1C(=O)O[C@H]2[C@H]1CC/C(COC(=O)NCCN1CCOCC1)=C\CC[C@@]1(C)O[C@@H]21	14.4	2.3	3.74	2.13	3.54	2.87	8.89	3.03	3.74	5.72	5.89	4.84	3.48	6.32	3.49	4.99	7.97	4.31	3.93	3	GI50 [4]: 6.12 µM; half-life [5]: 1.67 h; GI50 [8]: 19.5 µM; GI50 [14]: 3.26 µM; GI50 [17]: 3.59 µM; GI50 [18]: 3.65 µM; GI50 [19]: 6.2 µM; GI50 [20]: 3.37 µM; GI50 [29]: 5 µM
C=C1C(=O)O[C@H]2[C@H]1CC/C(COC(=O)NCCc1ccccn1)=C\CC[C@@]1(C)O[C@@H]21	5.77	2.25	2.75	1.64	2.85	1.89	3.54	2.65	4.59	8.2	6.01	4.96	3.13	6.19	14.4	2.6	5.58	2.88	3.78	2.22	GI50 [4]: 7.52 µM; half-life [5]: 1.67 h; GI50 [8]: 3.78 µM; GI50 [14]: 3.22 µM; GI50 [18]: 4.1 µM; GI50 [29]: 5.54 µM
C=C1C(=O)O[C@@H]2C3O[C@]3(C)CC/C=C(\C)CC[C@@H]12 (stereo not given in full)	–	–	–	–	–	10	–	–	–	–	–	–	–	–	–	–	–	10	–	–	–
C=C1C(=O)O[C@H]2[C@H]1CC/C(COC(=O)N1CCC(F)(F)CC1)=C\CC[C@@]1(C)O[C@@H]21	1.98	1.45	1.79	1.25	1.62	1.41	2.06	0.68	2.44	1.98	0.46	2.23	1.46	3.07	2.31	2.69	2.84	2.03	2.6	1.2	GI50 [4]: 1.9 µM; half-life [5]: 8 h; GI50 [8]: 6.13 µM; GI50 [14]: 0.57 µM; GI50 [17]: 2.04 µM; GI50 [18]: 1.38 µM; GI50 [19]: 1.69 µM; GI50 [20]: 3.45 µM; GI50 [29]: 2.05 µM
C/C1=C\CC[C@@]2(C)O[C@@H]2[C@H]2OC(=O)C(CN(C)C)[C@@H]2CC1 (stereo not given in full) [DIMETHYLAMINOPARTHENOLIDE]	2.51	10	15.8	2.51	5.01	5.01	31.6	1.99	5.01	2.51	7.94	10	3.98	39.8	19.9	5.01	15.8	12.5	3.16	15.8	GI50 [17]: 1.58 µM; GI50 [19]: 12.5 µM; GI50 [20]: 2.51 µM; GI50 [29]: 3.16 µM
C=C1C(=O)O[C@H]2[C@H]1CC/C(COC(=O)Nc1n[nH]c(SC)n1)=C\CC[C@@]1(C)O[C@@H]21	1.76	0.65	1.75	1.26	1.33	1.13	1.79	0.62	3.49	2.57	2.24	1.95	1.12	2.23	3.66	1.47	1.59	1.99	2.51	0.9	GI50 [4]: 2.32 µM; half-life [5]: 1.67 h; GI50 [8]: 1.71 µM; GI50 [14]: 1.29 µM; GI50 [18]: 2.36 µM; GI50 [29]: 2.32 µM
C=C1C(=O)O[C@H]2[C@H]1CC/C(COC(=O)NCCN1CCCC1)=C\CC[C@@]1(C)O[C@@H]21	15	2.25	3.8	1.78	3.91	3.18	4.78	2.49	7.42	8.71	6.56	7.88	3.46	4.86	4.09	4.75	9.65	6.86	3.11	4.08	GI50 [4]: 4.18 µM; half-life [5]: 1.67 h; GI50 [8]: 18 µM; GI50 [14]: 2.3 µM; GI50 [17]: 4.15 µM; GI50 [18]: 10.2 µM; GI50 [19]: 8.41 µM; GI50 [20]: 3.26 µM; GI50 [29]: 3.48 µM
